Experimental data taken from ChEMBL document CHEMBL1122263, “Resolution and absolute configuration of an ergoline-related dopamine agonist, trans-4,4a,5,6,7,8,8a,9-Octahydro-5-propyl-1H(or 2H)-pyrazolo[3,4-g]quinoline” (J Med Chem, 1983).
Several values for one entry are separate records, joined by “and”; a condition that tells them apart may be missing. Equal entries are not always repeated.

Columns and labels:
Rattus norvegicus [1] = test: Effect on Turning behavior in male rats with unilateral 6-hydroxydopamine-induced lesions of the nigrostriatal tract at 500 ug/kg ip; type: functional
Method in brief: (§1)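 Rats carrying unilateral 6-hydroxydopamine lesions of the nigrostriatal tract, six per group, dosed ip. Contralateral turning recorded as: % of rats making at least one turn/min for 15 min; average turns in the first 15 min after turning began; turns in the first hour; and duration of turning in hours.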

Rattus norvegicus [2] = test: Hypotensive activity when administered ip in pentobarbital-anesthetized, spontaneously hypertensive rats, at a dose 10 ug/kg; type: functional
Method in brief: (§2)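 Spontaneously hypertensive rats under pentobarbital anesthesia, arterial BP recorded. Dosing iv, ip or intragastric at 1–1000 μg/kg. Value is maximum % change in BP, taken immediately after iv or within 30 min after ip/ig dosing. Mean ± SE of four rats.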

Rattus norvegicus [3] = test: Hypotensive activity when administered ig in pentobarbital-anesthetized, spontaneously hypertensive rats, at a dose 1000 ug/kg; type: functional; method in brief: as §2
Rattus norvegicus [4] = test: Effect (% reduction) on serum levels in reserpinized male rats at a dose, 0.03 umol/kg; type: functional
Method in brief: (§3)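 Prolactin assay in reserpinized male rats, run by standard methods. Doses given orally; value is % reduction of serum prolactin versus control. Significance set at p < 0.05.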

Rattus norvegicus [5] = test: Effect (% reduction) on serum levels in reserpinized male rats at a dose, 0.17 umol/kg; type: functional; method in brief: as §3
Rattus norvegicus [6] = test: Effect of iv injection on arterial blood pressure in the anesthetized, spontaneously hypertensive rat at a dose 1 ug/kg
Canis familiaris [7] = test: Effect of iv injection on arterial blood pressure in the anesthetized, normotensive dog at a dose 1000 ug/kg; type: functional, Canis lupus familiaris
Rattus norvegicus [8] = test: Effect of iv injection on arterial blood pressure in the anesthetized, spontaneously hypertensive rat at a dose 10 ug/kg
Canis familiaris [9] = test: Effect of iv injection on arterial blood pressure in the anesthetized, normotensive dog at a dose 1 ug/kg; type: functional, Canis lupus familiaris
Rattus norvegicus [10] = test: Hypotensive activity when administered ip in pentobarbital-anesthetized, spontaneously hypertensive rats, at a dose 100 ug/kg; type: functional; method in brief: as §2
Rattus norvegicus [11] = test: Hypotensive activity when administered ip in pentobarbital-anesthetized, spontaneously hypertensive rats, at a dose 1000 ug/kg; type: functional; method in brief: as §2
Rattus norvegicus [12] = test: Hypotensive activity when administered ig in pentobarbital-anesthetized, spontaneously hypertensive rats, at a dose 100 ug/kg; type: functional; method in brief: as §2
Canis familiaris [13] = test: Effect of iv injection on arterial blood pressure in the anesthetized, normotensive dog at a dose 100 ug/kg; type: functional, Canis lupus familiaris
Felis catus [14] = test: Effect of iv injection on arterial blood pressure in the anesthetized, normotensive cat at a dose 10 ug/kg; type: functional
Rattus norvegicus [15] = test: Effect of iv injection on arterial blood pressure in the anesthetized, spontaneously hypertensive rat at a dose 1000 ug/kg
Rattus norvegicus [16] = test: Effect (% reduction) on serum levels in reserpinized male rats at a dose,0.017 umol/kg; type: functional; method in brief: as §3
Canis familiaris [17] = test: Effect of iv injection on arterial blood pressure in the anesthetized, normotensive dog at a dose 10 ug/kg; type: functional, Canis lupus familiaris
Felis catus [18] = test: Effect of iv injection on arterial blood pressure in the anesthetized, normotensive cat at a dose 100 ug/kg; type: functional
Rattus norvegicus [19] = test: Hypotensive activity when administered iv in pentobarbital-anesthetized, spontaneously hypertensive rats, at a dose 10 ug/kg; type: functional; method in brief: as §2
Rattus norvegicus [20] = test: Effect of iv injection on arterial blood pressure in the anesthetized, spontaneously hypertensive rat at a dose 100 ug/kg
Rattus norvegicus [21] = test: Effect (% reduction) on serum levels in reserpinized male rats at a dose, 0.3 umol/kg; type: functional; method in brief: as §3
Rattus norvegicus [22] = test: Hypotensive activity when administered iv in pentobarbital-anesthetized, spontaneously hypertensive rats, at a dose 1000 ug/kg; type: functional; method in brief: as §2
Rattus norvegicus [23] = test: Hypotensive activity when administered iv in pentobarbital-anesthetized, spontaneously hypertensive rats, at a dose 1 ug/kg; type: functional; method in brief: as §2
Rattus norvegicus [24] = test: Hypotensive activity when administered ig in pentobarbital-anesthetized, spontaneously hypertensive rats, at a dose 10 ug/kg; type: functional; method in brief: as §2
Rattus norvegicus [25] = test: Hypotensive activity when administered iv in pentobarbital-anesthetized, spontaneously hypertensive rats, at a dose 100 ug/kg; type: functional; method in brief: as §2
Rattus norvegicus [26] = test: Hypotensive activity when administered iv in pentobarbital-anesthetized, spontaneously hypertensive rats, at a dose 100 ug/Kg; type: functional; method in brief: as §2
Rattus norvegicus [27] = test: Hypotensive activity when administered iv in pentobarbital-anesthetized, spontaneously hypertensive rats, at a dose 1 ug/Kg; type: functional; method in brief: as §2
Rattus norvegicus [28] = test: Hypotensive activity when administered iv in pentobarbital-anesthetized, spontaneously hypertensive rats, at a dose 0.1 ug/kg; type: functional
Rattus norvegicus [29] = test: Hypotensive activity when administered iv in pentobarbital-anesthetized, spontaneously hypertensive rats, at a dose 10 ug/Kg; type: functional; method in brief: as §2
Rattus norvegicus [30] = test: Effect on turning behavior in male rats with unilateral 6-OH-Dopamine-induced lesions of the nigrostriatal tract at 100 ug/kg i.p.; type: functional; method in brief: as §1
Rattus norvegicus [31] = test: Hypotensive activity when administered iv in pentobarbital-anesthetized, spontaneously hypertensive rats, at a dose 1000 ug/Kg; type: functional; method in brief: as §2
Rattus norvegicus [32] = organism: Rattus norvegicus; test: Effect of lordotic behavior of rats preinjection lordosis-to-mount ratio; type: functional
Method in brief: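 Chronically ovariectomized Long-Evans hooded rats primed with 100 μg estrone sc in sesame oil 48 h before testing. Lordosis-to-mount ratio scored over 15 mounts by a sexually active male before injection. Drug given sc at 25 μg/kg in 1 mM ascorbic acid/1 mM acetic acid; retested 90 min later. N = 20; X ± SE.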

## CN1CCc2cccc3c2[C@H]1Cc1ccc(O)c(O)c1-3 [APOMORPHINE]
Rattus norvegicus [1]
  Activity: 100%

## CCCN1CCC[C@@H]2Cc3n[nH]cc3CC21 (mixture of isomers)
Rattus norvegicus [2]
  BP change: -6.1%
Rattus norvegicus [3]
  BP change: -50.7%
Rattus norvegicus [4]
  Reduction: 20%
Rattus norvegicus [5]
  Reduction: 65%
Rattus norvegicus [6]
  BP change: -13%
Canis familiaris [7]
  BP change: -46%
Rattus norvegicus [8]
  BP change: -22%
Canis familiaris [9]
  BP change: -15%
Rattus norvegicus [10]
  BP change: -40.5%
Rattus norvegicus [11]
  BP change: -45.7%
Rattus norvegicus [12]
  BP change: -27.6%
Canis familiaris [13]
  BP change: -45%
Felis catus [14]
  BP change: -23%
Rattus norvegicus [15]
  BP change: -52%
Rattus norvegicus [16]
  Reduction: 19%
Canis familiaris [17]
  BP change: -34%
Felis catus [18]
  BP change: -45%
Rattus norvegicus [19]
  BP change: -22.4%
Rattus norvegicus [20]
  BP change: -32%
Rattus norvegicus [21]
  Reduction: 76%
Rattus norvegicus [22]
  BP change: -52.2%
Rattus norvegicus [23]
  BP change: -12.7%
Rattus norvegicus [24]
  BP change: -5.4%
Rattus norvegicus [25]
  BP change: -32%

## CCCN1CCC[C@@H]2Cc3n[nH]cc3CC21 (single isomer, unassigned; (-))
Rattus norvegicus [4]
  Reduction: 38%
Rattus norvegicus [5]
  Reduction: 73%
Rattus norvegicus [1]
  Activity: 100%
Rattus norvegicus [26]
  BP change: -38.6%
Rattus norvegicus [16]
  Reduction: 26%
Rattus norvegicus [27]
  BP change: -14.3%
Rattus norvegicus [21]
  Reduction: 88%
Rattus norvegicus [28]
  BP change: -7.7%
Rattus norvegicus [29]
  BP change: -25.2%

## CCCN1CCC[C@@H]2Cc3n[nH]cc3CC21 (single isomer, unassigned; (+))
Rattus norvegicus [1]
  Activity: 0%
Rattus norvegicus [30]
  Activity: 0% and 0
Rattus norvegicus [26]
  BP change: -4.6%
Rattus norvegicus [31]
  BP change: -6.4%
Rattus norvegicus [27]
  BP change: -5.1%
Rattus norvegicus [28]
  BP change: -8.5%
Rattus norvegicus [32]
  L/M ratio: 0.12
Rattus norvegicus [29]
  BP change: -5%
